Measurements reported in paper PMC4243878 (British Journal of Clinical Pharmacology, 2014).
Where “and” joins values, the source holds several entries; their conditions need not be identical. Identical values can stand only once. Like-named read-outs stand apart in the source and are kept apart here.

How the values were obtained:
[1] = format: in vivo, human; settings: Cohort 1, boceprevir 800 mg every 8 h + dolutegravir 50 mg once daily (n = 15); geometric mean (%CVb)
Method in brief: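 Cohort 1 took 800 mg oral boceprevir three times daily with 50 mg dolutegravir daily for 10 days, with moderate-fat meals. Plasma was acidified with phosphoric acid, and the stereoisomers were extracted by solid-phase extraction. Analysis was LC-MS/MS with heated nebulizer, positive ion mode, calibrated 0.0052–5.2 and 0.0048–4.8 μg ml−1. Parameters came from noncompartmental steady-state analysis, reported as geometric means (%CVb) and median Tmax, and were compared with label values without statistics.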

[2] = cited from earlier work
[3] = cited from earlier work; remark: listed apart in the source
[4] = format: in vivo, human; settings: Cohort 2, telaprevir 750 mg every 8 h + dolutegravir 50 mg once daily (n = 15)
Method in brief: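 Cohort 2 took 750 mg oral telaprevir three times daily with 50 mg dolutegravir daily for 10 days, with moderate-fat meals. Plasma was acidified with phosphoric acid, and (S)-telaprevir was extracted by supported liquid extraction. Analysis was LC-MS/MS with TurboIonSpray, positive ion mode, calibrated 0.1–20 μg ml−1. Steady-state parameters came from noncompartmental analysis and were compared with label data without formal statistics.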

[5] = Safety: adverse events in healthy adult subjects; format: in vivo, human; settings: dolutegravir n = 32, combinations n = 16 each
Method in brief: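 Healthy adults aged 18–65 were randomised into two cohorts of 16. Period 1: 50 mg dolutegravir once daily for 5 days. Period 2, with no washout: Cohort 1 added boceprevir 800 mg three times daily, Cohort 2 added telaprevir 750 mg three times daily, both for 10 days. Doses were given with moderate-fat meals (30% fat, 600 calories). Adverse events were recorded and graded for intensity and drug relatedness.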

[6] = format: in vivo, human; settings: for Cmin / AUC / Cmax / concentration at 24 h / half-life: geometric mean (95% CI); for AUC / Cmax / concentration at 24 h / half-life: both, human, plasma, oral; for AUC: AUC0–τ; for concentration at 24 h: Cτ
Method in brief: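 Healthy adults took 50 mg oral dolutegravir once daily with a morning moderate-fat meal, alone for 5 days. They then continued for 10 days with boceprevir 800 mg or telaprevir 750 mg three times daily, with no washout. Plasma was assayed by validated LC-MS/MS. Noncompartmental parameters used actual sampling times, with Cτ taken at 24 h postdose. Log-transformed AUC0–τ, Cmax and Cτ were analysed by mixed-model ANOVA (subject random, treatment fixed). Results were given as GLS mean ratios with 95% CI versus dolutegravir alone.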

[7] = previous dolutegravir clinical studies; cited from earlier work
[8] = Boceprevir alone, historical, ref Boceprevir package insert, 2013
[9] = Telaprevir alone, historical, ref Telaprevir package insert, 2013
[10] = Cohort 1, dolutegravir 50 mg once daily + boceprevir 800 mg every 8 h, Period 2 (n = 13)
[11] = Cohort 1, dolutegravir + boceprevir vs. dolutegravir
[12] = Cohort 2, dolutegravir 50 mg once daily + telaprevir 750 mg every 8 h, Period 2 (n = 15)
[13] = Cohort 2, dolutegravir + telaprevir vs. dolutegravir
[14] = 50 mg, Cohort 1, dolutegravir 50 mg once daily alone, Period 1 (n = 16)
[15] = 50 mg, Cohort 2, dolutegravir 50 mg once daily alone, Period 1 (n = 16)
[16] = coadministration with telaprevir vs dolutegravir alone

SMILES: CC(C)(C)NC(=O)N[C@H](C(=O)N1C[C@H]2[C@@H]([C@H]1C(=O)NC(CC1CCC1)C(=O)C(N)=O)C2(C)C)C(C)(C)C (stereo partly shown) [Boceprevir, boceprevir]
- Cmin [1]: 0.07 (23) μg ml^−1
- Cτ [1]: 0.08 (35) μg ml^−1
- AUC0–τ [2, 8]: 5408 ng·h/mL
- Cmax [2, 8]: 1723 ng/mL
- Cmin [2, 8]: 80 ng/mL
- half-life [2]: 3 to 4 h

SMILES: CCC[C@H](NC(=O)[C@@H]1[C@H]2CCC[C@H]2CN1C(=O)[C@@H](NC(=O)[C@@H](NC(=O)c1cnccn1)C1CCCCC1)C(C)(C)C)C(=O)C(=O)NC1CC1 [Telaprevir, telaprevir]
- AUC0–τ [3, 9]: 22300 ng·h/mL
- Cmax [3, 9]: 3510 ng/mL
- Cmin [3, 9]: 2030 ng/mL
- half-life [3]: 9 to 10 h
- Cmin ([4]; geometric mean (%CVb)): 1.72 (25) μg ml^−1
- Cτ ([4]; geometric mean (%CVb)): 1.75 (26) μg ml^−1
- Tmax ([4]; median (range)): 3.00 (2.0, 4.0) h

SMILES: C[C@@H]1CCO[C@H]2Cn3cc(C(=O)NCc4ccc(F)cc4F)c(=O)c(O)c3C(=O)N12 [Dolutegravir]
- All adverse events: Abdominal pain [5]: 0 n (%)
- All adverse events: Anal haemorrhage [5]: 0 n (%)
- All adverse events: Anorectal discomfort [5]: 0 n (%)
- All adverse events: Any adverse event [5]: 4 (13) n (%)
- All adverse events: Dysgeusia [5]: 0 n (%)
- All adverse events: Haemorrhoids [5]: 0 n (%)
- All adverse events: Headache [5]: 2 (6) n (%)
- All adverse events: Maculopapular rash [5]: 1 (3) n (%)
- Drug-related adverse events: Abdominal pain [5]: 0 n (%)
- Drug-related adverse events: Any adverse event [5]: 2 (6) n (%)
- Drug-related adverse events: Dysgeusia [5]: 0 n (%)
- Drug-related adverse events: Headache [5]: 1 (3) n (%)
- Drug-related adverse events: Maculopapular rash [5]: 1 (3) n (%)
- Subjects withdrawn because of AEs [5]: 0 n (%)
- Cmin [6, 10]: 1.36 (1.10, 1.68) μg ml^−1
- Cmin ([6]; Cohort 1, dolutegravir 50 mg once daily alone, Period 1 (n = 16)): 1.00 (0.79, 1.25) μg ml^−1
- AUC0–τ GLS mean ratio (95% CI) [6, 11]: 1.07 (0.924, 1.234)
- Cmax GLS mean ratio (95% CI) [6, 11]: 1.05 (0.941, 1.176)
- Cmin GLS mean ratio (95% CI) [6, 11]: 1.36 (1.106, 1.684)
- Cτ GLS mean ratio (95% CI) [6, 11]: 1.08 (0.878, 1.329)
- t1/2 GLS mean ratio (95% CI) [6, 11]: 1.05 (0.940, 1.166)
- Cmin [6, 12]: 2.03 (1.73, 2.38) μg ml^−1
- Cmin ([6]; Cohort 2, dolutegravir 50 mg once daily alone, Period 1 (n = 16)): 1.18 (0.96, 1.46) μg ml^−1
- AUC0–τ GLS mean ratio (95% CI) [6, 13]: 1.25 (1.183, 1.327)
- Cmax GLS mean ratio (95% CI) [6, 13]: 1.19 (1.096, 1.282)
- Cmin GLS mean ratio (95% CI) [6, 13]: 1.76 (1.570, 1.963)
- Cτ GLS mean ratio (95% CI) [6, 13]: 1.37 (1.274, 1.468)
- t1/2 GLS mean ratio (95% CI) [6, 13]: 1.18 (1.061, 1.305)
- AUC [6, 14]: 61500 ng·h/mL
- AUC [6, 15]: 68900 ng·h/mL
- Cmax [6, 14]: 4620 ng/mL
- Cmax [6, 15]: 4990 ng/mL
- concentration at 24 h [6, 14]: 1310 ng/mL
- concentration at 24 h [6, 15]: 1590 ng/mL
- half-life ([6]; 50 mg, t1/2, Cohort 1, dolutegravir 50 mg once daily alone, Period 1 (n = 16)): 13.2 h
- half-life ([6]; 50 mg, t1/2, Cohort 2, dolutegravir 50 mg once daily alone, Period 1 (n = 16)): 14.5 h
- AUC [6, 10]: 65300 ng·h/mL
- AUC [6, 12]: 84200 ng·h/mL
- Cmax [6, 10]: 4820 ng/mL
- Cmax [6, 12]: 5810 ng/mL
- concentration at 24 h [6, 10]: 1400 ng/mL
- concentration at 24 h [6, 12]: 2090 ng/mL
- half-life ([6]; t1/2, Cohort 1, dolutegravir 50 mg once daily + boceprevir 800 mg every 8 h, Period 2 (n = 13)): 13.8 h
- half-life ([6]; t1/2, Cohort 2, dolutegravir 50 mg once daily + telaprevir 750 mg every 8 h, Period 2 (n = 14)): 16.7 h
- change (increase) in dolutegravir Cτ ([6]; coadministration with boceprevir vs dolutegravir alone): 8% and < 10%
- increase in dolutegravir AUC0–τ [6, 16]: 25%
- increase in dolutegravir Cmax [6, 16]: 19%
- increase in dolutegravir Cτ [6, 16]: 37%
- change in dolutegravir exposure ([6]; with boceprevir): 7%
- change in dolutegravir exposure ([6]; with telaprevir): 25%
- Elevated alanine aminotransferase, frequency [7]: <1–2 % of subjects
